Data set [1] has as its system Rtt109. To be noted: ref [14], [20]; cited from earlier work.
For data set [2], the target named is T1, Rtt109-Vps75 (Saccharomyces cerevisiae, UniProt Q07794).
T1 sequence (Q07794 1-436): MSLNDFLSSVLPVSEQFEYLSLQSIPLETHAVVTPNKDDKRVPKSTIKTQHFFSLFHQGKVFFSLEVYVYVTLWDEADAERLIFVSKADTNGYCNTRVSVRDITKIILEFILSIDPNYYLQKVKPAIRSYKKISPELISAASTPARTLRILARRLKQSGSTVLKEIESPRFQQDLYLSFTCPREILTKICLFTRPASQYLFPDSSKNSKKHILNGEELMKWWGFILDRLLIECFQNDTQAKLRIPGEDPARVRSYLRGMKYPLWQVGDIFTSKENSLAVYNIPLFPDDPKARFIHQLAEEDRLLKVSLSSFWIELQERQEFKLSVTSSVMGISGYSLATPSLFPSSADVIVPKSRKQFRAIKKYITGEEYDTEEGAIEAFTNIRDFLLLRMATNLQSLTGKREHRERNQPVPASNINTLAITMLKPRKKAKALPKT
T1 sequence (P53853 1-264 partner): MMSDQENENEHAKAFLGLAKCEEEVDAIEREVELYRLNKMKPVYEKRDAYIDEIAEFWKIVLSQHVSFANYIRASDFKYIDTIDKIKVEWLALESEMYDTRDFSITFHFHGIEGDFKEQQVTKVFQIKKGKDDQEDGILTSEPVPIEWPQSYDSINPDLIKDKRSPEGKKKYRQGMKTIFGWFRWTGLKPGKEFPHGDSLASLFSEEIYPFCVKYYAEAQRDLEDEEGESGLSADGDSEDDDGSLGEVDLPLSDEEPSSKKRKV
In words: Rtt109-Vps75 HAT reaction-rate assay with H3n21 peptide, released CoA quantified. Format: biochemical. Conditions: for Vmax, acetyl-CoA titration: 50 nM Rtt109-Vps75, 15 µM H3n21.

For data set [3], the target named is T1, Rtt109-Vps75. In words: Single-point HAT reactions, CoA formed by the end of a 30-minute reaction. It counts as biochemical. Conditions: data not shown.
Data set [4] concerns the target T2, p300 (Homo sapiens, UniProt Q09472). Briefly: p300 HAT reaction-rate assay with H3n21 peptide. Format: biochemical, mammalian. Put shortly: (§1)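 Enzyme: 3.1 µg/ml (61 nM) Gcn5 or 15 µg/ml p300, with 15 µM H3n21 peptide. Enzyme and peptide pre-incubated with DMSO or test compound for 5 min at 30°C. Reactions started with 30 µM acetyl-CoA. Released CoA quantified every 2 min over the first 10 min. Rate derived by linear regression of product versus time. Compound capped at 100 µM. For p300, single-point assays were also run at 0.5–2 µM compound.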

Data set [5] has as its target Gcn5 (Saccharomyces cerevisiae, UniProt Q03330). In words: Gcn5 HAT reaction-rate assay with H3n21 peptide. It counts as biochemical. The method, boiled down: as §1
Data set [6] addresses T1, Rtt109-Vps75. In words: HAT-ELISA of H3K56 acetylation on. Conditions: 500 nM compound, 50 nM Rtt109, 50 nM Vps75, 30 min, 30°C. Format: biochemical. A general note: In an ELISA, binding on a coated surface is turned into a signal by an enzyme label.
Data set [7] addresses Rtt109/Asf1 (Saccharomyces cerevisiae, UniProt Q07794). Briefly: HAT-ELISA of H3K56 acetylation on. Format: biochemical. Conditions: 500 nM compound, 50 nM Rtt109, 400 nM Asf1N, 30 min, 30°C. The method, boiled down:
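Reaction mix: 50 nM Rtt109, 400 nM Asf1N and […] (H3-H4)2 tetramers, pre-incubated 5 min with DMSO or 500 nM test compound. Started with 15 µM acetyl-CoA, with water as the no-substrate control, then incubated 30 min at 30°C. H3K56ac detected by ELISA with H3K56ac-specific rabbit antiserum. Signal normalised to DMSO plus acetyl-CoA.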

For data set [8], the target named is T2, p300. Briefly: HAT-ELISA on. Format: biochemical, mammalian. Conditions: 500 nM compound, 15 µg/ml p300.
The target in data set [9] is T1, Rtt109-Vps75. Briefly: Dialysis and time-course tests of tight binding to Rtt109-Vps75. Format: biochemical.
The test system of data set [10] is C. albicans. Briefly: Cellular levels of H3K56ac. It counts as cell-based. To be noted: data not shown.
In data set [11] the test system is Saccharoyces cerevisiae. Briefly: Cellular levels of H3K56ac. It counts as cell-based. Conditions: data not shown.
Data set [12] deals with C. albicans. Briefly: Sensitivity to the DNA damaging agent camptothecin. Format: cell-based. To be noted: data not shown.
Data set [13] concerns Saccharoyces cerevisiae. In words: Sensitivity to the DNA damaging agent camptothecin. Format: cell-based. To be noted: data not shown.
A short description of data set [14]: Solubility limit in HAT assays. It counts as physicochemical. To be noted: not tested above 100 µM.

T2 sequence (Q09472 whole entry, species assumed): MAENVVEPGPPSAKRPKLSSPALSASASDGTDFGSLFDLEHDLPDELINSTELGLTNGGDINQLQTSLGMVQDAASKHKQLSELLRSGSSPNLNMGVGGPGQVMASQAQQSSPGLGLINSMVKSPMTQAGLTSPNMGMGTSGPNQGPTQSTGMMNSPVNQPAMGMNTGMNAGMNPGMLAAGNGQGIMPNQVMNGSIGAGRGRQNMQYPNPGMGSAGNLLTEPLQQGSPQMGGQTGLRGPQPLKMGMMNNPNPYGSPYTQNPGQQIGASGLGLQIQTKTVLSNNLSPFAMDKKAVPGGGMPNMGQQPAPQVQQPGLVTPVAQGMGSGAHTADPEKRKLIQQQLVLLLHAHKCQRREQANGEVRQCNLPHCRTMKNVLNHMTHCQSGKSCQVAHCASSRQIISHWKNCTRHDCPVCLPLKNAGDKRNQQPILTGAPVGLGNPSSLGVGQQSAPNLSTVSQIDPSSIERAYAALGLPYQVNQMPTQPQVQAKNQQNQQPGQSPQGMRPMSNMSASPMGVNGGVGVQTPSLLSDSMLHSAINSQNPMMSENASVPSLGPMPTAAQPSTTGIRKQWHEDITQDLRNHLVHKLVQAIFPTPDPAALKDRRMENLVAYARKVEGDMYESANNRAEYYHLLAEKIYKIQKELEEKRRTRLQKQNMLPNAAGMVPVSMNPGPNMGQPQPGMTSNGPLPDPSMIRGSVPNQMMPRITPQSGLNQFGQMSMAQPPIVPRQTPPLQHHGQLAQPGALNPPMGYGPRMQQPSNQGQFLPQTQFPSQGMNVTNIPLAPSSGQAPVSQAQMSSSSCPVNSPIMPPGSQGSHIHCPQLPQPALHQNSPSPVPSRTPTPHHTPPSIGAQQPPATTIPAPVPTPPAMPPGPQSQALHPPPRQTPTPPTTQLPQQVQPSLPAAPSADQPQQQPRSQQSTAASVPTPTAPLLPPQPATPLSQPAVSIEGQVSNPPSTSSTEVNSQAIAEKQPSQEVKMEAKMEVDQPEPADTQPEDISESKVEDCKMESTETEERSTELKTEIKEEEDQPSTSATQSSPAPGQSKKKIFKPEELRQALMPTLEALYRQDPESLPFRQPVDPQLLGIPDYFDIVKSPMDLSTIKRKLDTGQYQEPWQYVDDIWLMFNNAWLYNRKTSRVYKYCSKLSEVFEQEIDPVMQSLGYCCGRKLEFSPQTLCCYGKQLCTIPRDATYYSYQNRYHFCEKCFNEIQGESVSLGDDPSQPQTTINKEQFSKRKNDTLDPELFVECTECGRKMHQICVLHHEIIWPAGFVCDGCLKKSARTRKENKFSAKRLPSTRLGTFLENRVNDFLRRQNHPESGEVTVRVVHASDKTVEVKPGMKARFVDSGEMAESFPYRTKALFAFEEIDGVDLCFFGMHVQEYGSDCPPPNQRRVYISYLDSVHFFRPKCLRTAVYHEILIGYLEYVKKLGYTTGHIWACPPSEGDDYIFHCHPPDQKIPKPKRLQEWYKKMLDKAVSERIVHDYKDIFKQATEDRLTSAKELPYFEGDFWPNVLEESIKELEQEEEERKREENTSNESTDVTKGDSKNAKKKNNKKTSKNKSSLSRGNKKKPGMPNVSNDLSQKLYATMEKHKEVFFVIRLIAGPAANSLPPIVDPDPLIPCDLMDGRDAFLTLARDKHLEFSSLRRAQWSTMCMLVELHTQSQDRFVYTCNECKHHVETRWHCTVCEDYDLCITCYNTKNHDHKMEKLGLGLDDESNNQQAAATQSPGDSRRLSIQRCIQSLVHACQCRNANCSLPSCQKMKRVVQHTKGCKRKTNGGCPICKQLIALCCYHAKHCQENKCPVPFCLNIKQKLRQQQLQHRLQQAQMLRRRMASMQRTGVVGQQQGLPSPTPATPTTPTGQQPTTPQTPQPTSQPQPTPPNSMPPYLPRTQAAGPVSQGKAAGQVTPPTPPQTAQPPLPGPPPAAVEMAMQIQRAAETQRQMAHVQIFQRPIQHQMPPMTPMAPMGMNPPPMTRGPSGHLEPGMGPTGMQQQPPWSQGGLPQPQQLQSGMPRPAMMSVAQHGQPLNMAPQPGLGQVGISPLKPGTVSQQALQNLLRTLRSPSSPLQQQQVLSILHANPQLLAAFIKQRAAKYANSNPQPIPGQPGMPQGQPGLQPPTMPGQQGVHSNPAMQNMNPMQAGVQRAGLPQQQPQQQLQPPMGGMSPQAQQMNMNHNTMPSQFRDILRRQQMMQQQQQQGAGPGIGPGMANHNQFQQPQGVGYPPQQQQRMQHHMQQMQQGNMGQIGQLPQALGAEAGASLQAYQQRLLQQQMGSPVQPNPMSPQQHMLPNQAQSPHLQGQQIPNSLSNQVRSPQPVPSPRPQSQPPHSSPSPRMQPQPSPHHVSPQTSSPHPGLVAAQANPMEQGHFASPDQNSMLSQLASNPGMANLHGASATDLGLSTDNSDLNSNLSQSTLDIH
Chain of Gcn5 (Q03330 whole entry): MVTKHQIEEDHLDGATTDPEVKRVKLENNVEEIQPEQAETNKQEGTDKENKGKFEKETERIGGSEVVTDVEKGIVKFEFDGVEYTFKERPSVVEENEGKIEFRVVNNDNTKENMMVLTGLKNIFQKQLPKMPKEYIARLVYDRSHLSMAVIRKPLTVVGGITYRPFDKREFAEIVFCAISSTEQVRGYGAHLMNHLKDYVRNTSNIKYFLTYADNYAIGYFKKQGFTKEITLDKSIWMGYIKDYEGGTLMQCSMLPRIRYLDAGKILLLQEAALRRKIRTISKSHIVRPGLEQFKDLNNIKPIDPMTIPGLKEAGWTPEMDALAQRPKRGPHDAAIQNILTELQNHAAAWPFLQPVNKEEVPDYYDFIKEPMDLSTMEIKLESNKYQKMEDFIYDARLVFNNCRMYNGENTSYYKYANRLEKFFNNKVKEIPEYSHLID

Take `CC(=O)N[C@@H](CCCCNC(=O)CSCCNC(=O)CCNC(=O)[C@H](O)C(C)(C)COP(=O)(O)OP(=O)(O)OC[C@H]1O[C@@H](n2cnc3c(N)ncnc32)[C@H](O)[C@@H]1OP(=O)(O)O)C(N)=O` [Lys-CoA]: the “effect on Rtt109 catalysis” value in [1] was “do not affect Rtt109 catalysis”.

For the compound `CCC1(c2ccccc2)NC(=O)N(CC(=O)N(C)Cc2c(F)cccc2Cl)C1=O` (stereo not shown) [SAR9], the “effect on reaction rates, dose response” value in data set [2] (100 nM – 1 µM compound, 50 nM Rtt109-Vps75) is on record as “minimal inhibition even at the highest concentration tested”. Further, the “inhibition of acetylation by Rtt109-Vps75 in single-point HAT reactions” value in data set [3] is “not as potent as compound 1”.

`CCCC1(c2ccccc2)NC(=O)N(CC(=O)N(C)Cc2c(F)cccc2Cl)C1=O` (stereo not shown) [compound 1, N-[(2-chloro-6-fluorophenyl)methyl]-2-(2,5-dioxo-4-phenyl-4-propylimidazolidin-1-yl)-N-methylacetamide]: the “preference for inhibition of Rtt109 over p300 and Gcn5” value in data set [2] is “greater than two order of magnitude preference”. Moreover, the “Vmax, acetyl-CoA titration” value in data set [2] (30 µM compound 1) worked out at 1.46 ± 0.08 nM/s; in data set [2] (60 µM compound 1), 0.68 ± 0.09 nM/s. For the same compound, in [2] (0.5 – 2 µM compound), the “inhibition of Rtt109-Vps75 in single point enzyme assay” value was “inhibited Rtt109”. In data set [4] (0.5 – 2 µM compound), the “inhibition of p300 in single point enzyme assay” value is listed as “without inhibiting p300”. In addition, the “enzyme reaction rate remaining, p300” value in [4] (compound up to 100 µM, 15 µg/ml p300) is given as ≥ 80 % activity. In data set [4] (dose response up to 100 µM), the “inhibition of HAT activity of p300” value is “did not significantly inhibit”. Moreover, the “enzyme reaction rate remaining, Gcn5” value in data set [5] (compound up to 100 µM, 61 nM Gcn5) is listed as ≥ 80 % activity. Moreover, the “inhibition of HAT activity of Gcn5” value in data set [5] (dose response up to 100 µM) is recorded as “did not significantly inhibit”. Further, the “inhibition of H3K56 acetylation by Rtt109-Vps75” value in data set [6] is reported as “inhibited acetylation”. For the same compound, in data set [7], the “inhibition of H3K56 acetylation by Rtt109/Asf1” value is reported as “inhibited acetylation”. Further, the “inhibition of p300 HAT activity on (H3-H4)2 tetramers” value in [8] is on record as “no inhibitory effect”. For the same compound, in data set [9] (1 µM Rtt109-Vps75 with 1.0 µM compound 1, incubated 0-60 minutes on ice), the “time course of inhibition” value is listed as “the degree of inhibition increased during the entire 60 minutes”. In data set [9] (from substrate titrations, dialysis and enzyme-concentration dependence), the mode of inhibition result is recorded as “tight or perhaps irreversible inhibitor”. Also, the “effect on cellular levels of H3K56ac” value in data set [10] and in [11] was “have not observed that compound 1 is able to affect” throughout. The “effect on sensitivity to camptothecin” value in data set [12] and in [13] was “have not observed that compound 1 is able to affect” each time. Also, the solubility in assay result in [14] was “solubility limitations”.

(Values after publication PMC3654155 (Bioorganic & medicinal chemistry letters, 2013).)
